# Source: PubChem BioAssay
# In the library only some 3.2% were active in any assay of this set; here they are far more common.
# SMARCA2 act = activators of SMARCA2 function; MG213 cells, MMTV-luciferase reporter, dexamethasone, overnight; 1% of 370,000 active; activation, % at 9.1 µM; in the data active = activation above about 7.8%;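 also: 0% = vehicle wells and 100% = reference activator wells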
# NR2E3 ag-1 = agonists of human nuclear receptor NR2E3; inhibition of corepressor binding, % at 4.78 µM; 0.12% of 320,000 active; AID 2300; GST-NR2E3/biotin-RetCOR TR-FRET, 1536-well;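 active = percent inhibition above the cutoff of mean plus 3 SD of all tested compounds, set per screening campaign, cut at about 20% in these data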;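 also: 0% = DMSO wells and 100% = biotin wells as full block of FRET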
#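 Material: NR2E3–RetCOR corepressor complex / Incubation: Compound–protein incubation for 5 h at 4 °C / Dosing: compound at 4.8 µM, single dose / Detection: time-resolved FRET / Benchmarks: high control biotin, low control 0.6% DMSO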
# DAX1 inh-1 = blocks DAX1 repression of SF-1 activated StAR promoter. HEK293T StAR-luciferase reporter, SF-1/DAX-1 repression relief. inhibition, % at 6.8 µM. AID 652010. 1.1% of 370,000 active;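 active = inhibition above the mean over all tested compounds plus 3 SD, cut at about 3.6% in these data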;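 also: 0% = DAX-1 cells with DMSO and 100% = cells lacking DAX-1 with DMSO; higher inhibition means more luminescence from relief of DAX-1 repression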
# NR2E3 ag-2 = human photoreceptor-specific nuclear receptor agonism. Q9Y5X4. CHO-S Gal4-NCOR/VP16-NR2E3 two-hybrid, luciferase. inhibition of corepressor binding, % at 3.98 µM. 0.35% of 360,000 active;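 active = inhibition above the mean of all tested compounds plus 3 SD, cut at about 70% in these data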;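 also: 0% = DMSO with NR2E3 transfected cells and 100% = cells lacking NR2E3 construct; higher means lower luciferase signal from less NR2E3 corepressor binding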
# JMJD2C inh = human JMJD2C demethylase inhibition; GST-JMJD2C(1-420) H3K9me3 demethylation, DELFIA europium; inhibition, % at 2.35 µM; 0.069% of 330,000 active; AID 2099;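 active = more than half of a compound's replicate wells show inhibition beyond 50%, single wells judged on their own value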;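 also: signal counts dimethyl H3K9 product captured on neutravidin plate; 0% = median of DMSO wells and 100% = 0.3 times that DMSO median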
# DAX1 inh-2 = NR0B1 (DAX1) inhibition. AID 504766. HEK293 Gal4-DAX1 luciferase reporter, luminescence. P51843. 0.99% of 340,000 active. inhibition, % at 6.75 µM;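 active = inhibition above the mean over all tested compounds plus 3 SD, cut at about 4.2% in these data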;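 also: 0% = DAX1-transfected cells with DMSO and 100% = empty-vector control cells with DMSO; inhibition shows as a rise in luminescence from relieved DAX1 repression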
# Target sequence (P51843 207-470 limits assumed): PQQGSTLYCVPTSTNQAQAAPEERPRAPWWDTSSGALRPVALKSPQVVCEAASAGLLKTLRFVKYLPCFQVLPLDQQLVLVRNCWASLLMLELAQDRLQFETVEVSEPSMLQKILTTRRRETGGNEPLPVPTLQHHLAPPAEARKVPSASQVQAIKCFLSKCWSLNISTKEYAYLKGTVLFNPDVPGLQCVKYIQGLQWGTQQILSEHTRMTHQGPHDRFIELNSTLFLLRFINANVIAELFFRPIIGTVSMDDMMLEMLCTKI
# NR2E3 ag confirm = NR2E3 agonism confirmed in two-hybrid assay | 51% of 2,300 active | shares compounds with NR2E3 ag-2 | inhibition, % at 3.98 µM | CHO-S mammalian two-hybrid NR2E3-NCOR, luciferase luminescence;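 active = average inhibition above a cutoff equal to the mean inhibition of all tested compounds plus one SD, cut at about 70% in these data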;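 also: 0% = DMSO in NR2E3 cells and 100% = DMSO in cells lacking NR2E3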
# GAL4-VP16 luc = reduces GAL4-VP16 reporter signal in NR2E3 counterscreen. shares compounds with NR2E3 ag-2. CHO-S GAL4-VP16 luciferase reporter, luminescence. inhibition, % at 3.98 µM. 29% of 2,300 active. AID 624379;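 active = mean inhibition above a cutoff equal to the average over all tested compounds plus one standard deviation, cut at about 70% in these data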;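 also: luciferase from a UAS reporter driven by GAL4-VP16 transactivation; 0% = DMSO with VP16-transfected cells and 100% = DMSO with cells lacking VP16; higher means less reporter light so more repression of VP16 activity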
# Numbers without * were called inactive; i = inactive; / = not tested or not shown.
SMILES,SMARCA2 act,NR2E3 ag-1,DAX1 inh-1,NR2E3 ag-2,JMJD2C inh,DAX1 inh-2,NR2E3 ag confirm,GAL4-VP16 luc
CCCCN(C)c1c(C)nc2ccc(C(=O)NCCOc3ccc(OC)cc3)cn12,/,/,/,48.7,/,/,94.2*,68.5
CCN(CC)S(=O)(=O)c1ccc(Cl)c(C(=O)Nc2ccc(Cl)cc2[N+](=O)[O-])c1,-7.1,5.3,-2.1,58.4,-0.7,-2.2,70.4*,66.9
CCOc1ccccc1NC(=O)C(=O)/C=C(\O)c1cc(OC)ccc1OC,-3.1,-1.1,0.8,-9.7,-7.4,0.6,/,/
O=C(OCc1cn(Cc2cccc(F)c2F)nn1)N1CCCC1,1.6,/,-0.2,/,/,/,/,/
CC1CCc2nn(CC(=O)N3CCCCCC3)cc2C1 (stereo not given),-2.2,-0.4,0.3,-32.0,-1.9,1.8,/,/
O=C(N/N=C\c1ccc2c(c1)OCO2)c1ccco1,6.4,3.0,2.7,-98.0,-3.2,3.5,/,/
Clc1ccc(SCc2cn3cccnc3n2)cc1,1.3,2.0,2.1,-71.7,5.6,-0.5,/,/
CN1CCN(c2ccc(NC(=O)N3CCc4ccccc43)cc2)CC1,-4.9,-0.4,-1.1,49.5,2.0,-3.5,26.0,-32.3
Cn1ncc(S(=O)(=O)Cc2ccccc2)c(Cl)c1=O,3.5,-1.7,0.1,64.2,-9.7,0.0,31.7,-1.1
O=C(c1cc(COc2ccc3ncccc3c2)on1)N1CCCCCC1,-6.6,-1.6,-3.6,71.4*,21.9,-2.0,95.2*,75.9*
COc1ccc(Cl)cc1C(=O)Nc1ccc2c(c1)OCO2,0.9,2.7,2.9,-101.7,-13.0,1.1,/,/
CCn1nc(C)cc1C(=O)NC1CCCc2c1cnn2-c1ccc(C)c(C)c1 (stereo not given),-6.6,-2.3,-8.2,57.9,-5.1,-2.1,55.0,40.0
N#Cc1c(-c2cccs2)cc(-c2ccccn2)nc1N,4.0,1.8,-1.8,62.2,-15.7,-1.1,27.3,-14.7
CSc1ccccc1OCc1cc(C(=O)N2CCC(c3ccncc3)CC2)no1,-3.4,2.3,-9.0,101.0*,5.1,-3.3,92.9*,78.8*
CN(CC(=O)Nc1ccc(Cl)c(C(F)(F)F)c1)CC(=O)NC1CCCCC1,/,-0.2,/,60.5,1.5,-1.0,53.2,37.1
CCCC(=O)N1CCC(C(=O)NC2CCCc3ccccc32)CC1 (stereo not given),-4.0,/,-0.6,/,/,/,/,/
COc1cccc(CNS(=O)(=O)c2cc3c(cc2Br)CC(C)N3C(C)=O)c1 (stereo not given),1.8,/,0.3,/,/,/,/,/
CCS(=O)(=O)N1CCN(c2ncnc3sc(C)c(C)c23)CC1,-3.7,2.3,0.0,7.1,-15.3,0.7,/,/
O=C(NC(=O)N1CCN(c2cccc(Cl)c2)CC1)c1ccccc1,2.4,-1.9,2.4,51.2,10.8,-0.3,84.9*,35.3
O=c1c(Cc2c(F)cccc2Cl)c(O)ccn1Cc1ccc(F)cc1,-1.6,0.6,-0.7,-12.7,16.2,-0.6,/,/
Cc1cc(N2CCN(C(=O)c3cccs3)CC2)c(F)cc1[N+](=O)[O-],-2.9,3.0,-0.6,79.0*,-2.4,-1.9,82.3*,65.9
O=c1[nH]cnc2c1nnn2C1OC(CO)C(O)C1O (stereo not given),5.4,/,2.9,48.9,/,/,-39.9,25.5
CSc1ccccc1C(=O)Nc1cc(C)ccc1C,-2.1,0.2,-0.7,10.7,-7.1,0.0,/,/
C[C@H](O)[C@@H]1CN2CCc3c([nH]c4c(-c5ccc6c(c5)OCO6)cccc34)[C@@H]2C[C@@H]1N(C)C(=O)NC1CCCCC1,-1.5,/,-1.1,/,/,/,/,/
CCOc1ccc(-c2nc(CSCC(=O)N3CCN(c4cccc(OC)c4)CC3)c(C)o2)cc1,-4.7,1.6,-5.9,66.3,3.6,-2.2,78.2*,52.7
COc1ccc(CC2(CO)CCN(Cc3cnn(-c4ccccc4)c3)CC2)cc1,-0.1,-0.7,-0.7,-17.3,-25.1,-0.8,/,/
